Compound activity as filed in PubChem.
Sampled rows, rich in hits. Any-hit rate of the full collection: about 3.7%.
hERG rescue: shields human hERG channel from block by proarrhythmic agents; Q12809; CHO-hERG, FluxOR thallium flux, dofetilide IC70 present; activation (rescue from dofetilide block), less the hit threshold, % at 10 µM; actives 0.51% (n = 310,000); AID 1511;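 active = activation above the mean of controls blocked by dofetilide plus 5 SD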;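 note: thallium influx through hERG after potassium depolarization seen as dye fluorescence rise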
KCNQ1 block: inhibitors of human KCNQ1 potassium channel; P51787; CHO-K1 KCNQ1, FluxOR thallium flux fluorescence; hits give high values; B-score at 10 µM; actives 1.3% (n = 310,000); AID 2642;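 active = compounds whose thallium flux B-score, printed positive for inhibition, exceeds three library SD while starting fluorescence stays within three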;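 note: channel opened by potassium depolarization with thallium stimulus after 20 min compound exposure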
Kir21 inh: inhibitors of mouse Kir2.1 inward-rectifier potassium channel; P35561; HEK293-Kir2.1, FluxOR thallium flux fluorescence; hits give low values; B-score at 10 µM; actives 0.85% (n = 310,000); AID 1672;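 active = fluorescence ratio B-score at or below minus 3 SD of library scores, with starting-brightness B-score within 2 SD, cut at about -4.2 in these data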;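 note: channel flux triggered by added potassium and thallium sulfate stimulus; B-score of peak minus minimum fluorescence over baseline after thallium stimulus; more negative B-score means stronger Kir2.1 block with less thallium influx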
KCNK9 inh: inhibitors of human KCNK9 two-pore domain potassium channel. Q9NPC2. HEK293 KCNK9, FluxOR thallium flux fluorescence; hits give low values. B-score at 10 µM. actives 1.2% (n = 310,000). AID 488922;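 active = ratio B-score over 3 SD below the library mean, with starting fluorescence within 5 SD of its mean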;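 note: negative B-score means less thallium flux so channel inhibition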
Target sequence (Q9NPC2 whole entry, looked up, the tested form may be a part): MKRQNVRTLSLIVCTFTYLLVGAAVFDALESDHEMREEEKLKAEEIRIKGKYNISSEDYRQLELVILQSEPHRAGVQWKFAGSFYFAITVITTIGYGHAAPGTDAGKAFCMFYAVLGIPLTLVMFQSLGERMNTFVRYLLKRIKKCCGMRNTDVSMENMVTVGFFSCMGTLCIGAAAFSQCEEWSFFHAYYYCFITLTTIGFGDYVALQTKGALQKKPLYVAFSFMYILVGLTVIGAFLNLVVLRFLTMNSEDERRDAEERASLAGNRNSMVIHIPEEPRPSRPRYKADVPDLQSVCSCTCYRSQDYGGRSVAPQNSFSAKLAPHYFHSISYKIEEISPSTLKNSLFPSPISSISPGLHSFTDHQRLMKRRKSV
KCNK3 inh: human KCNK3 channel inhibition, primary screen | O14649 | CHO-KCNK3 thallium flux, FluxOR fluorescence; hits give low values | actives 0.84% (n = 340,000) | AID 602410 | B-score at 10 µM;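 active = B-score under library mean minus 4 SD, starting fluorescence ratio at most library mean plus 5 SD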;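 note: more negative B-score means stronger inhibition of thallium flux through KCNK3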
KCNQ1 act: potentiators or activators of human KCNQ1 potassium channel. P51787. CHO-K1 KCNQ1, thallium flux FluxOR fluorescence; hits give high values. B-score at 10 µM. actives 0.35% (n = 310,000);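 active = fluorescence ratio B-score, a plate-corrected score, at least three library SD, with initial intensity B-score within 5 SD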
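Test system: CHO-K1 cells stably expressing KCNQ1 / Medium: assay buffer / Also added: depolarizing K+/Tl+ stimulus, K2SO4 and Tl2SO4 each 12.5 mM in 5x stock / Incubation: 90 min dye loading and 20 min compound exposure, both at room temperature / Signal: thallium influx via FluxOR fluorescence, kinetic imaging / Evaluation: B score of baseline-normalized fluorescence ratio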
Numbers stand for hits.

`COc1cccc(CNC(=S)Nc2ccc(Cl)cc2C)c1` gave hERG rescue inactive, KCNQ1 block inactive, Kir21 inh inactive, KCNK9 inh inactive, KCNK3 inh inactive and KCNQ1 act inactive.
`Cc1ccc(-c2csc(NC(=O)c3cccc(S(=O)(=O)N4CCN(C)CC4)c3)n2)cc1` gave hERG rescue inactive, KCNQ1 block inactive, Kir21 inh inactive, KCNK9 inh inactive, KCNK3 inh inactive and KCNQ1 act inactive.
CCn1c(SC/C=C/c2ccccc2)nnc1-c1cccs1 was read as hERG rescue inactive, KCNQ1 block inactive, Kir21 inh -7.81, KCNK9 inh inactive, KCNK3 inh inactive and KCNQ1 act inactive.
Screening COc1cc(/C=C(\CCC(=O)O)c2nc3ccccc3s2)ccc1OCC(=O)Nc1c(Cl)cccc1Cl returned KCNK3 inh inactive.
For COc1cc(C)ccc1OCCCOc1ccccc1Br the results were hERG rescue inactive, KCNQ1 block inactive, Kir21 inh inactive, KCNK9 inh inactive, KCNK3 inh inactive and KCNQ1 act inactive.
For O=C(NC1CCN(Cc2ccccc2)C1)c1cc(COc2ccc(F)cc2F)on1 (configuration not stated) the results were hERG rescue inactive, KCNQ1 block inactive, Kir21 inh -4.4, KCNK9 inh inactive, KCNK3 inh inactive and KCNQ1 act inactive.
Screening CC(C)c1nnc(NC(=O)c2cccc(NC(=O)C(F)(F)F)c2)s1 returned hERG rescue inactive, KCNQ1 block inactive, Kir21 inh inactive, KCNK9 inh inactive, KCNK3 inh inactive and KCNQ1 act inactive.
`Cc1cccc(N(CC(=O)Nc2ccccc2-c2ccccc2)S(=O)(=O)c2ccccc2)c1C` gave hERG rescue inactive, KCNQ1 block inactive, Kir21 inh inactive, KCNK9 inh inactive, KCNK3 inh inactive and KCNQ1 act inactive.
Screening O=C(CN(C(=O)c1ccc(Cl)cc1)C1CCCCC1)Nc1ccc(Cl)c([N+](=O)[O-])c1 returned hERG rescue inactive, KCNQ1 block inactive, Kir21 inh inactive, KCNK9 inh inactive, KCNK3 inh inactive and KCNQ1 act inactive.
For CC12CCC(C(=O)NCc3ccc4c(c3)OCO4)(CC1=O)C2(C)C (configuration not stated) the results were hERG rescue 5.3, KCNQ1 block inactive, Kir21 inh inactive, KCNK9 inh inactive, KCNK3 inh inactive and KCNQ1 act inactive.
Screening CCCN1CCC(NC(=O)Cc2ccccc2C)CC1 returned hERG rescue inactive, KCNQ1 block inactive, Kir21 inh inactive, KCNK9 inh inactive, KCNK3 inh inactive and KCNQ1 act inactive.
`CCCN(CC(=O)Nc1ccccc1C)C(=O)CC(NC(=O)c1ccccc1)c1ccccc1` (configuration not stated) gave hERG rescue inactive, KCNQ1 block inactive, Kir21 inh inactive, KCNK9 inh inactive, KCNK3 inh inactive and KCNQ1 act inactive.
For CCc1cc2cc(C)cc(C)c2[nH]c1=S the results were hERG rescue 9.1, KCNQ1 block inactive, Kir21 inh inactive, KCNK9 inh inactive, KCNK3 inh inactive and KCNQ1 act inactive.
Screening NS(=O)(=O)c1ccc(-c2c(-c3ccccc3)sc3ccccc23)cc1 returned KCNK3 inh inactive.
CN(c1ccccc1)S(=O)(=O)c1ccc(Cl)c(C(=O)Nc2ccc(-c3nc4ccccc4[nH]3)cc2)c1 was read as hERG rescue inactive, KCNQ1 block inactive, Kir21 inh inactive, KCNK9 inh inactive, KCNK3 inh inactive and KCNQ1 act inactive.
S=C(NCCSCc1c(Cl)cccc1Cl)Nc1ccccc1 was read as hERG rescue inactive, KCNQ1 block inactive, Kir21 inh -5.1, KCNK9 inh inactive, KCNK3 inh inactive and KCNQ1 act inactive.
For CCCCOC(=O)CSc1nc2c(cc1C#N)C(=O)CC(C)(C)C2 the results were hERG rescue inactive, KCNQ1 block inactive, Kir21 inh inactive, KCNK9 inh -8.1, KCNK3 inh inactive and KCNQ1 act inactive.
`CN1CCN(C(c2ccccc2)c2ccc(Cl)cc2)CC1` (configuration not stated) gave KCNK3 inh inactive.
For Cc1ccc(N(Cc2ccco2)C(=O)c2ccc(N3CCCCC3)c([N+](=O)[O-])c2)cc1 the results were hERG rescue inactive, KCNQ1 block 8, Kir21 inh inactive, KCNK9 inh inactive, KCNK3 inh inactive and KCNQ1 act inactive.
Screening Cc1occc1C(=O)Nc1cccc([N+](=O)[O-])c1 returned hERG rescue 8.6, KCNQ1 block inactive, Kir21 inh inactive, KCNK9 inh inactive, KCNK3 inh inactive and KCNQ1 act inactive.
Screening Cc1ccc(Cl)cc1NC(=S)NCCCSC1CCCCC1 returned hERG rescue inactive, KCNQ1 block 8, Kir21 inh inactive, KCNK9 inh inactive, KCNK3 inh inactive and KCNQ1 act inactive.
`COc1ccc(C)cc1-n1nnnc1SCC1CCCCO1` (configuration not stated) gave hERG rescue inactive, KCNQ1 block inactive, Kir21 inh -4.68, KCNK9 inh inactive, KCNK3 inh inactive and KCNQ1 act inactive.
For Nc1nc(Nc2ccccc2)nc(NC2CCCCC2)c1[N+](=O)[O-] the results were hERG rescue inactive, KCNQ1 block inactive, Kir21 inh inactive, KCNK9 inh inactive, KCNK3 inh inactive and KCNQ1 act inactive.
CCC(C)C(NC(=O)c1ccccc1NC(=O)c1ccc(OC)cc1)C(=O)NCc1ccco1 (configuration not stated) was read as hERG rescue inactive, KCNQ1 block 7, Kir21 inh inactive, KCNK9 inh inactive, KCNK3 inh inactive and KCNQ1 act inactive.
CCC(C)N1CC(=O)N2C(c3ccc(OC)cc3OC)c3[nH]c4ccccc4c3C[C@H]2C1=O (some centres not stated) was read as hERG rescue inactive, KCNQ1 block inactive, Kir21 inh inactive, KCNK9 inh inactive, KCNK3 inh inactive and KCNQ1 act inactive.
Screening Cc1ccc(-c2cccc(C3CC=CC4C3C(=O)N(Cc3ccccc3)C4c3ccc4ccccc4c3)c2)cc1 (configuration not stated) returned hERG rescue 8.4, KCNQ1 block inactive, Kir21 inh inactive, KCNK9 inh inactive, KCNK3 inh inactive and KCNQ1 act inactive.
`c1ccc(CCNCCCOc2cccc3ccccc23)cc1` gave hERG rescue inactive, KCNQ1 block inactive, Kir21 inh -16.3, KCNK9 inh inactive, KCNK3 inh inactive and KCNQ1 act inactive.
Screening O=[N+]([O-])c1ccc(N/N=C/c2sc(N3CCOCC3)nc2-c2ccccc2)c(S(=O)(=O)Nc2ccccc2Cl)c1 returned KCNK3 inh inactive.
Screening COc1ccc(-c2csc3ncnc(N4CCN(Cc5ccccc5)CC4)c23)cc1 returned hERG rescue inactive, KCNQ1 block inactive, Kir21 inh inactive, KCNK9 inh inactive, KCNK3 inh inactive and KCNQ1 act inactive.
Screening CCOC(=O)N1CCN(CC(O)COc2cc(C)cc(C)c2)CC1 (configuration not stated) returned hERG rescue inactive, KCNQ1 block inactive, Kir21 inh inactive, KCNK9 inh inactive, KCNK3 inh inactive and KCNQ1 act inactive.
COc1ccc([N+](=O)[O-])cc1NC(=O)CCC(=O)c1cccs1 was read as hERG rescue inactive, KCNQ1 block inactive, Kir21 inh inactive, KCNK9 inh inactive, KCNK3 inh inactive and KCNQ1 act inactive.
For CCOCC(O)CNc1ccccc1 (configuration not stated) the results were hERG rescue 5.4, KCNQ1 block inactive, Kir21 inh inactive, KCNK9 inh inactive, KCNK3 inh inactive and KCNQ1 act inactive.
